Assay: Toxicity liver stage against HepG2, at 10uM
Type: cell-based
Design: test concentration 10 uM, cell line HepG2-A16-CD81EGFP
Details: human, HepG2-A16-CD81EGFP cells; read-out: INHIBITION
How it was run: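 Uninfected HepG2-A16-CD81EGFP cells, 3 × 10^3 per well, 1536-well, plated on prespotted compound at 10 μM final, parasite-free screening media added to match infected plates; puromycin 10 μM positive, DMSO 0.5% negative; run in parallel with 48 h PbLuc assay at 37 °C, 5% CO2; viability by CellTiter-Glo luminescence, normalized to controls.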

Compound	cytotoxicity at 10 µM
O=C(CC1NC(N2CCc3ccccc3C2)=NC1=O)Nc1ccccc1 (stereo unspecified)	2.96%
CC(C)c1nnc(NC(=O)CN2C(=O)c3ccccc3NC2C(C)C)s1 (stereo unspecified)	-10.2%
O=C(C1CC(=O)N(c2n[nH]c3cc(Br)ccc23)C1)N1CCSCC1 (stereo unspecified)	-1.91%
COCC(=O)N1CCN(c2cc(-n3cccc3)nc(C)n2)CC1	-6.81%
CCOCc1ncn2c1CN(C(=O)Nc1cccc(F)c1)CC2	1.03%
CN(C)C(=O)N1CC[C@@H](O)[C@@H]1Cc1cnn(C)c1	7.02%
Cn1c(=O)[nH]c(=O)n2c(CC(=O)NCc3ccccc3)cnc12	7.77%
Cc1cnc(NC(=O)C(C)Oc2ccc3c(c2)OCO3)s1 (stereo unspecified)	-5.22%
CCc1nc(NCCn2cccn2)c2c(n1)c(C)nn2C	5.97%
CCC(C)NC(=O)c1nn(C)c(NC(=O)c2ccccc2OC)c1F (stereo unspecified)	-6.24%
CCNS(=O)(=O)c1cccc(CSC)c1	5.5%
Cc1cc(C(=O)N(C)Cc2cccs2)nc(N2CCOCC2)n1	4.45%
Cc1cc(C)n(CC(=O)N2CCC(c3ccn4nccc4n3)CC2)n1	-0.0825%
CCC(C)NC(=O)c1cc(S(=O)(=O)N(C)C)c(C)s1 (stereo unspecified)	-2.75%
Cc1cc(C)nc(Nc2nccnc2C2CCCN(C(CO)CO)C2)n1 (stereo unspecified)	0.216%
CN1CCCC(c2nccnc2-c2cccc(C(F)(F)F)c2)C1 (stereo unspecified)	7.75%
Cc1cnc(-c2nc(C3CCN(Cc4ccccc4C)CC3)no2)cn1	4.08%
Cc1cccc(C2CCCN(S(=O)(=O)c3cccnc3)C2)n1 (stereo unspecified)	4.05%
Cc1cc(C)nc(N2CCC(c3cc(CCO)[nH]n3)C2)n1 (stereo unspecified)	4.15%
Cc1cc(C2CCCN(S(=O)(=O)c3cn[nH]c3)C2)ccn1 (stereo unspecified)	-1.77%
CCn1ncc(CN2CCC(O)(Cn3ccc4ncccc43)CC2)c1C	-0.692%
O=C(O)CCc1cccc(C2CCCN2Cc2cccc(Cl)c2)n1 (stereo unspecified)	-22.6%
Cc1[nH]ccc1C(=O)N1CCOCC12CCCC2	4.14%

Compound	cytotoxicity at 10 µM
CN(CC(=O)N(C)C(c1cccnc1)c1ccc(F)c(F)c1)C1CC1 (stereo unspecified)	-3.57%
CCS(=O)(=O)NCCN1CCN(C(C#N)c2ccccc2)CC1 (stereo unspecified)	-4.04%
O=C1CCCN1CCc1nc(-c2ccsc2)no1	-1.22%
CC(C)CC(NC(=O)c1ccc[nH]1)C(=O)N1CCC(CO)CC1 (stereo unspecified)	6.74%
Cc1cc(C(=O)Cn2cnnc2[S+](C)[O-])cc(C)c1F (stereo unspecified)	4.31%
O=C(Cn1cnc(NC(=O)c2ccccn2)n1)NCc1ccccc1	9.97%
CS(=O)(=O)CCCNC1CCCN(Cc2noc(C3CC3)n2)C1 (stereo unspecified)	1.15%
CS(=O)(=O)c1ccc(OCCNCc2cccc(O)c2)cc1	2.21%
O=C(NCCOc1ncc(Cl)cc1Cl)c1cccnc1	-3.23%
CCc1nnc2n1CCN(C(=O)c1cnc(-c3cccs3)s1)C2	-3.28%
CC1CN(c2ccc(CNC(=O)NCCn3ccnc3)cn2)CCO1 (stereo unspecified)	8.4%
O=C(CCN1CCCCCC1c1ccco1)N1CCOCC1 (stereo unspecified)	6.14%
COc1ccccc1C(C)(C)NC(=O)NCCC(=O)NC1CCCC1	8.42%
CCOC(C)C(=O)NCCNS(C)(=O)=O (stereo unspecified)	-5.29%
CC1CCCN1C1CCN(C(=O)c2cccc(F)c2)CC1 (stereo unspecified)	5.93%
c1ccc2[nH]c(C3CCN(Cc4nnc(C5CC5)o4)CC3)cc2c1	3.65%
CCS(=O)(=O)c1ccc(N2CCC(NC(C)=O)CC2)cc1	10.6%
O=C(Cc1ccc(F)cc1)NCCNCC1CNc2ccnn2C1 (stereo unspecified)	-3.47%
Cc1c(Br)cccc1C(=O)NC(C)CN1CCCC1=O (stereo unspecified)	-1.58%
CSc1ccc(C(CNC(=O)C2CC2)N2CCc3sccc3C2)cc1 (stereo unspecified)	-5.31%
CC(C)(C)c1n[nH]c(C2CN(C(=O)c3cc(Cl)c[nH]3)CCO2)n1 (stereo unspecified)	-10.6%
CC1N(c2cnn(C)c2)C(=O)COC12CCN(Cc1ccoc1)CC2 (stereo unspecified)	0.997%
CN1CC2(COCCN(c3ncccn3)C2)OCC1=O (stereo unspecified)	-112%

Compound	cytotoxicity at 10 µM
CS(=O)(=O)Nc1ccc(-n2c(CCCO)nc3ccccc32)cn1	-3.14%
CCC(C(=O)NCC1CCN(c2cnn(C)c(=O)c2)CC1)n1cccn1 (stereo unspecified)	6.01%
O[C@@]1(CNCCCNc2cccnc2)CCCN2CCCC[C@@H]21	-3%
NC(=O)c1ccc(C2CCCN2C(=O)Cn2nc3ccccc3n2)s1 (stereo unspecified)	9.15%
Cc1[nH]c(=O)[nH]c(=O)c1CN1CCCC(CCc2ccccc2F)C1 (stereo unspecified)	-4.19%
Cc1cc(C)nc(N2CCN(Cc3cc4n(n3)CCNC4)CC2)n1	-8.46%
CCN(CC)CCn1cnc(-c2ccccc2)c1-c1cnc(C)s1	3.33%
CCCC1CCN(C(=O)c2coc(COc3ccc(OC)cc3)n2)C1 (stereo unspecified)	-0.551%
CCc1oc(C(=O)N2CCC(N(CC)C(C)=O)C2)cc1CN(CC)CC (stereo unspecified)	8.31%
CN(C)C(=O)c1coc(COc2ccccc2)n1	-7.3%
Cc1ccc(C(C(=O)NCc2n[nH]c(N)n2)N(C)C)cc1 (stereo unspecified)	0.529%
CCCc1nc(N2CC[C@@H](c3ccc4c(c3)OCO4)[C@H](O)C2)no1	-9.87%
c1cc(-c2ccn(CCN3CCCC3)n2)cc(-c2nccs2)c1	-8.96%
CCCN1CCN(C(=O)c2cnccc2C)[C@H]2CS(=O)(=O)C[C@H]21	-1.7%
O=C(O)CN1CCc2onc(C(c3ccccc3)c3ccccc3)c2C1	-0.849%
CN(Cc1cc2cc(F)ccc2[nH]1)C(=O)C1CC(=O)N(C(C)(C)C)C1 (stereo unspecified)	0.993%
CN1CC2(CCCN(Cc3nnc(-c4cccc(F)c4)o3)C2)OC1=O (stereo unspecified)	-1.66%
CC(C)c1noc(CN2CCC3(CCCO3)CCC2=O)n1 (stereo unspecified)	0.145%
CC(C)c1nn(C)c(N(C)C)c1CNCc1ccc2c(c1)OCCO2	-12.6%
Cc1ccc(OCCN2CCC(c3ccnn3CCO)CC2)cc1	-3.29%
CCN1CCOC(CNCc2ccccc2OCc2ccncc2)C1 (stereo unspecified)	-8.57%
CC(=O)N1CCCN(C(=O)c2ccc(Cn3ccccc3=O)o2)CC1	-1.4%
Cc1ccc(CC(=O)N2CCOCC2c2ncon2)cc1 (stereo unspecified)	-2.03%

Compound	cytotoxicity at 10 µM
CC(C(=O)N1CCCN(Cc2ccc(C#N)cc2)CC1)n1cccn1 (stereo unspecified)	-5.6%
CCN1CCN(C2CCN(Cc3nc(CCOC)no3)CC2)C1=O	-9.44%
Cn1c(NCC(O)c2ccc(Cl)cc2)c(C#N)c(=O)n(C)c1=O (stereo unspecified)	-3.27%
Cc1cc(C)n(C2CCCN(C(=O)Cc3cccc(F)c3)C2)n1 (stereo unspecified)	-8.09%
Cc1nc(CN2CCCC(NCCCOc3ccc(F)cc3)C2)no1 (stereo unspecified)	-7.03%
CN(CC(=O)NC1(C)CCS(=O)(=O)C1)Cc1ccc(Br)cc1 (stereo unspecified)	-1.4%
Cn1cc(CCC(=O)N2CCCC(n3cncn3)C2)cn1 (stereo unspecified)	-15.1%
Cc1ccc(C)c(S(=O)(=O)CCN2CCc3c(ncn3C)C2)c1	-12.5%
Cc1cccnc1NC(=O)NCc1cccnc1OC(C)C	-8.75%
Cc1cc(CN(Cc2cccs2)CC2CCCO2)on1 (stereo unspecified)	-10.1%
CCCc1n[nH]c(C2CN(C(=O)CCn3ccccc3=O)CCO2)n1 (stereo unspecified)	-0.438%
Cc1nn(C)c(N(C)C)c1CNCc1cccnc1OC(C)C	-0.924%
Cc1ccc(N2CCCC(NCc3ccccn3)C2)nn1 (stereo unspecified)	0.301%
O=C(NCCn1ccnc1)N1CCN(Cc2ccsc2)CC1	-15.3%
COC(=O)c1cccn1C1CCN(S(=O)(=O)c2ccccc2)CC1	-11.1%
O=C(COc1ccccc1Cl)N1CCCC(n2ccnc2)C1 (stereo unspecified)	-21.9%
CC(Cn1cccn1)NC(=O)NCc1ccc(S(C)(=O)=O)cc1 (stereo unspecified)	3.64%
O=C(CCc1ccsc1)N1CCC(N2CCNC2=O)CC1	-0.546%
Cc1cn2c(n1)CCC(NC(=O)c1csc(C(C)C)n1)C2 (stereo unspecified)	-16.4%
CC(C)c1cc(NC(=O)CN2CCCC2Cn2cccn2)on1 (stereo unspecified)	-8.35%
CCc1noc(C)c1C(=O)N1CCCC1Cn1cc(C)cn1 (stereo unspecified)	-6.46%
CC(C)c1nn(C)c(N2CCOCC2)c1CN[C@H](C)CO	-7.67%
Cc1nc(CN(Cc2cccs2)C2CCS(=O)(=O)C2)oc1C (stereo unspecified)	-6.46%

Compound	cytotoxicity at 10 µM
Cc1cnn(CC2CCCN2C(=O)c2cc3ccccc3[nH]2)c1 (stereo unspecified)	-0.433%
CCS(=O)(=O)N1CC[C@H]2CO[C@H](CN(C)C)[C@H]2C1	-72%
CCS(=O)(=O)N1CCc2c(nc(C3CCCN3)nc2NC)C1 (stereo unspecified)	-10.2%
CNC(=O)CN1CCCC12CCN(Cc1c[nH]cn1)CC2	0.312%
COCCC(=O)N1CCCC2(CCCN2Cc2ccccc2F)C1 (stereo unspecified)	8.01%
O=S(=O)(c1cccs1)N1Cc2nc(CN3CCCCC3)oc2C1	-121%
COCC1CN(c2ncc(F)cn2)Cc2cnn(C)c21 (stereo unspecified)	4.02%
Cn1ccnc1CN1CCc2onc(COCC3CC3)c2C1	6.86%
Cc1cccc(C(=O)N2C[C@@H](C)[C@@]3(CCN(c4ccsc4)C3=O)C2)n1	-78.9%
Cc1ncnc2c1CCN(C(=O)c1ccncc1)CC2	12%
CCC(C)N1Cc2c(C(=O)N3CCOCC3)nn(C)c2C1 (stereo unspecified)	-95.9%
O=S(=O)(C1CC1)N1CCC2(CCCN(c3ncccn3)C2)C1 (stereo unspecified)	-4.02%
O=C(c1cccs1)N1CC[C@@H](N2CCOCC2)[C@@H]1Cc1ccccc1	-81.6%
N#Cc1cccc(CN2C[C@H](OCC3CCOCC3)[C@H]3COC[C@H]32)c1	-0.82%
CN(C)CCNC(=O)c1cc(-c2cnc(N3CCOCC3)nc2)cn1C	-78.2%
Cc1cccc(N2CCC3(CCN(C(=O)c4cccnc4)CC3)C2)n1	-0.482%
Cn1ccnc1CN1CCN2C[C@H](OCc3cccnc3)C[C@H]2C1	-1.29%
CC(C)CNC(=O)[C@H]1C[C@H]2CN(C(=O)Nc3ccc(F)cc3)C[C@@H]1O2	0.428%
Cc1cc(C)c(Cn2cncn2)cc1CN1CC[C@@H]2CC[C@H](C1)N2	-3.96%
